In assay [1] the target is Chymotrypsinogen A (Bos taurus, UniProt P00766). As to the kind of experiment: Activity against serine protease bovine pancreatic Alpha-Chymotrypsinogen (BPC). Summed up: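 Colorimetric assay with bovine pancreatic α-chymotrypsin ([…], as printed) and 100 μM Succ-AAPF-pNA. Inhibitor at 300–0.06 μM, preincubated with enzyme 1 h at 30 °C. Substrate then added and hydrolysis run to ~30% conversion, read as pNA absorbance.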

Assay [2] deals with T1, Neutrophil elastase (Homo sapiens, UniProt P08246).
T1 sequence (P08246 whole entry): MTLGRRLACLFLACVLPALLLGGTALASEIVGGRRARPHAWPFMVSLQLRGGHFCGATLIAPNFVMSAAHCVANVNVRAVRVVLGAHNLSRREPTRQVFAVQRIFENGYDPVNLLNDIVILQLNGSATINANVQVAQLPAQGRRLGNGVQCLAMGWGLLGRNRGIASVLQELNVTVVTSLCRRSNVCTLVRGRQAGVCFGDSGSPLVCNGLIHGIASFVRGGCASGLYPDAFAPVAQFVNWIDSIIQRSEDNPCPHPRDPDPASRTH
As to the kind of experiment: Binding affinity for human leukocyte elastase(HLE) serine protease. A digest of the protocol:
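Human leukocyte elastase at 8 nM with 133 μM Succ-AAV-pNA. Inhibitor at 300–0.06 μM, preincubated with enzyme 1 h at 30 °C. Substrate hydrolysis run to ~30% conversion and read by absorbance.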

Assay [3] addresses Cathepsin B (Homo sapiens, UniProt P07858). As to the kind of experiment: Activity against serine protease human liver Cathepsin B (cat-B ). A digest of the protocol:
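Human liver cathepsin B, 5 nM, with the stock enzyme activated in 20 mM TCEP before use. Inhibitor at 300–0.06 μM, preincubated 1 h at 30 °C. Then 30 μM Z-FR-pNA added, hydrolysis to ~30% conversion, pNA absorbance read.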

Some results are limits rather than exact numbers.

For twelve molecules, IC50 results are on record in ChEMBL document CHEMBL1130262, “Peptidomimetic inhibitors of the human cytomegalovirus protease” (J Med Chem, 1997).

In general, IC50 refers to the point on the concentration scale where inhibition reaches its midpoint. For `CN(C)C(=O)C[C@H](NC(=O)[C@@H](NC(=O)CC(C)(C)C)C(C)(C)C)C(=O)N[C@H]1CN(OCc2ccccc2)C1=O`, the IC50 in assay [1] is > 75 µM; in assay [2], > 300 µM; in assay [3], > 300 µM.
With `CC(NC(=O)[C@H](CC(=O)N(C)C)NC(=O)[C@@H](NC(=O)CC(C)(C)C)C(C)(C)C)C(=O)c1nc2ccccc2o1` (stereo partly specified), the IC50 in assay [1] is > 300 µM; in assay [2], 183 µM; in assay [3], > 300 µM.
Turning to `CC(NC(=O)[C@H](CC(=O)N(C)C)NC(=O)[C@@H](NC(=O)CC(C)(C)C)C(C)(C)C)C(=O)c1nc2ncccc2o1` (stereo partly specified), the IC50 in assay [1] is > 300 µM; in assay [2] it was > 300 µM; in assay [3] it was 59 µM.
Consider `Cc1cccc2oc(C(=O)C(C)NC(=O)[C@H](CC(=O)N(C)C)NC(=O)[C@@H](NC(=O)CC(C)(C)C)C(C)(C)C)nc12` (stereo partly specified), for which the IC50 in assay [1], in assay [2] and in assay [3] was > 300 µM each time.
As to `CC(NC(=O)[C@H](CC(=O)N(C)C)NC(=O)[C@@H](NC(=O)CC(C)(C)C)C(C)(C)C)C(=O)c1nc2ccccc2s1` (stereo partly specified), the half-inhibitory concentration (IC50) in assay [1] is > 300 µM; in assay [2], > 300 µM; in assay [3], 19 µM.
`Cc1ccc2oc(C(=O)C(C)NC(=O)[C@H](CC(=O)N(C)C)NC(=O)[C@@H](NC(=O)CC(C)(C)C)C(C)(C)C)nc2c1` (stereo partly specified): the IC50 in assay [1], in assay [2] and in assay [3] was > 300 µM in each case.
Consider `Cc1cccc2nc(C(=O)C(C)NC(=O)[C@H](CC(=O)N(C)C)NC(=O)[C@@H](NC(=O)CC(C)(C)C)C(C)(C)C)oc12` (stereo partly specified), for which the half-inhibitory concentration (IC50) in assay [1], in assay [2] and in assay [3] was > 300 µM in each case.
Consider `CC(NC(=O)[C@H](CC(=O)N(C)C)NC(=O)[C@@H](NC(=O)CC(C)(C)C)C(C)(C)C)C(=O)C(F)(F)C(F)(F)F` (stereo partly specified), for which the IC50 in assay [1] was 14 µM; in assay [2], > 300 µM; in assay [3] it was > 300 µM.
Turning to `C[C@H](NC(=O)[C@H](CC(=O)N(C)C)NC(=O)[C@@H](NC(=O)CC(C)(C)C)C(C)(C)C)C(=O)C(F)(F)F`, the half-maximal inhibitory concentration (IC50) in assay [1], in assay [2] and in assay [3] was > 300 µM throughout.
In the case of `C[C@H](NC(=O)[C@H](CC(=O)N(C)C)NC(=O)[C@@H](NC(=O)CC(C)(C)C)C(C)(C)C)C(=O)C(F)(F)C(=O)NCc1ccccc1`, the IC50 in assay [1], in assay [2] and in assay [3] was > 300 µM in each case.
For the molecule `CC(NC(=O)[C@H](CC(=O)N(C)C)NC(=O)[C@@H](NC(=O)CC(C)(C)C)C(C)(C)C)C(=O)C(=O)NCc1ccccc1` (stereo partly specified), the 50% inhibitory concentration (IC50) in assay [1], in assay [2] and in assay [3] was > 300 µM throughout.
Turning to `Cc1ccc2nc(C(=O)C(C)NC(=O)[C@H](CC(=O)N(C)C)NC(=O)[C@@H](NC(=O)CC(C)(C)C)C(C)(C)C)oc2c1` (stereo partly specified), the IC50 in assay [1] was > 300 µM; in assay [2] it was > 300 µM; in assay [3] it was 225 µM.
